Assays:
[1] = biological target: T1, Protein deacetylase HDAC6 (Homo sapiens, UniProt Q9UBN7); experiment: Inhibition of full length human N-terminal GST-tagged HDAC6 using fluorogenic acetylated peptide as substrate incubated for 30 mins by fluorescence plate reader assay
T1 sequence (Q9UBN7 whole entry): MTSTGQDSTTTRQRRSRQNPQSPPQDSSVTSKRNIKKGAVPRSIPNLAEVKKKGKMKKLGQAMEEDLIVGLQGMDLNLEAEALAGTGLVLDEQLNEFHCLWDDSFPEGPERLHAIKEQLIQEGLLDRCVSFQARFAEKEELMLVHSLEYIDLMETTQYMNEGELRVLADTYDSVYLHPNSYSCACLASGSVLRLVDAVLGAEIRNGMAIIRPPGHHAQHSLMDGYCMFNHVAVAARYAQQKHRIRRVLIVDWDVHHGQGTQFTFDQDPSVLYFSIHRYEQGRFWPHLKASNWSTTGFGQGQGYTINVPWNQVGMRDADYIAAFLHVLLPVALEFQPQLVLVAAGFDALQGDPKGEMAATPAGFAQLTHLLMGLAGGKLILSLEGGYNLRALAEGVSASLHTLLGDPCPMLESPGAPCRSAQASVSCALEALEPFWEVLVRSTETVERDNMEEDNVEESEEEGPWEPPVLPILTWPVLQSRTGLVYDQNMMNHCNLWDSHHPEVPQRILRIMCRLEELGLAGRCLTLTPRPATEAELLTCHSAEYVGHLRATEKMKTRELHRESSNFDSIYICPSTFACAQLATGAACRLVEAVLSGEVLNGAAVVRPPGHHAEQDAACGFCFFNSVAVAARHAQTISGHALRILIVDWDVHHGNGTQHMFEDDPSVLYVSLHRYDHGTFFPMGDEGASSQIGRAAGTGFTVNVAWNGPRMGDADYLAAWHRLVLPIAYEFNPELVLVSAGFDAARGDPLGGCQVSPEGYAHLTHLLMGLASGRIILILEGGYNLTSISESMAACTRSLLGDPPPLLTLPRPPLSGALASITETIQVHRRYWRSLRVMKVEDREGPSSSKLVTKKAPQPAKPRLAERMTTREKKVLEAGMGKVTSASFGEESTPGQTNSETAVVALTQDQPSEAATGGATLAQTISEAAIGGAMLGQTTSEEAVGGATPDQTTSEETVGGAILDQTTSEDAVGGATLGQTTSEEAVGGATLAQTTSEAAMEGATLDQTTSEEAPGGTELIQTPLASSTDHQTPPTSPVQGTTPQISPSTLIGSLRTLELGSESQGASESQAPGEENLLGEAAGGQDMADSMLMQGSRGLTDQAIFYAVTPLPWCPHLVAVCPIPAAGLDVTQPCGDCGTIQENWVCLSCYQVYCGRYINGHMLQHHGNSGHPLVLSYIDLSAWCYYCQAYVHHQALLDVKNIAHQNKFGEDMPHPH

[2] = Permeability of the compound in PBS/EtOH buffer (70:30) incubated for 18 hrs by UV plate reader based PAMPA assay; assay type: ADME; settings: read-out: permeability
[3] = biological target: T2, Histone-lysine N-methyltransferase EHMT2 (Homo sapiens, UniProt Q96KQ7); experiment: Inhibition of human G9a enzyme using histone monomethyl-H3K9 peptide as substrate incubated for 1 hr in presence of SAM by TR-FRET assay
T2 sequence (Q96KQ7 whole entry): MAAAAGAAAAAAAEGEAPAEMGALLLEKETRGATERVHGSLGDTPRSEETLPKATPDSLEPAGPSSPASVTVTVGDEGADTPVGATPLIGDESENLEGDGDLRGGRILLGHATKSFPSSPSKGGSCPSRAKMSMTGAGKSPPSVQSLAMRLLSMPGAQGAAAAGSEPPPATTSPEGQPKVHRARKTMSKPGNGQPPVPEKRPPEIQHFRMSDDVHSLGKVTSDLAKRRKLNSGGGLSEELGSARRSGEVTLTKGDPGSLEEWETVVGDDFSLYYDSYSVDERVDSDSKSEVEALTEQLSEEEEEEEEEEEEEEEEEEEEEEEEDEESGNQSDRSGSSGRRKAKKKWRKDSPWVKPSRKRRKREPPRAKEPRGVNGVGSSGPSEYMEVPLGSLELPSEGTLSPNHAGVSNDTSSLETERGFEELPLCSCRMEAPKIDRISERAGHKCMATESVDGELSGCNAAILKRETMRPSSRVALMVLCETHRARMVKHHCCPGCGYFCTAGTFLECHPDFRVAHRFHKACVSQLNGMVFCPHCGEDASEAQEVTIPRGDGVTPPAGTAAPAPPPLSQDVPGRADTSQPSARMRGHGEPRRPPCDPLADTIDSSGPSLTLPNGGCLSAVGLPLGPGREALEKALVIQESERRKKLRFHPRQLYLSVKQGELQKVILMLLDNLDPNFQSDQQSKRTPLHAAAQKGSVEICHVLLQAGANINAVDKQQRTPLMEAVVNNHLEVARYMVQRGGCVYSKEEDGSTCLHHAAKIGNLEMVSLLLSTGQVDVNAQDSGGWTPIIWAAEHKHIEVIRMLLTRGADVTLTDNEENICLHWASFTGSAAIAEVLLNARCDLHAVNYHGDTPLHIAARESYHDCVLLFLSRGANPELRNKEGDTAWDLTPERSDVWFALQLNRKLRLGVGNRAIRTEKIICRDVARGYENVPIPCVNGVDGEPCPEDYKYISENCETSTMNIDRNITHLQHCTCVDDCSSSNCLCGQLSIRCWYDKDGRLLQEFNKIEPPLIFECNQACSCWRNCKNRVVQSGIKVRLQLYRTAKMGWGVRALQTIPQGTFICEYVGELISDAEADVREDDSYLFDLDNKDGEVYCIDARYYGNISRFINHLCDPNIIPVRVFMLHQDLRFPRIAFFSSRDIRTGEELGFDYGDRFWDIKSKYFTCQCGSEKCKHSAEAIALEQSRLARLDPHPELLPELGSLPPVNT

THLE-2 = experiment: Cytotoxicity against human THLE-2 cells assessed as decrease in cell viability measured after 72 hrs by Vialight-plus cell proliferation assay; assay type: cell-based; settings: thle-2, 72 h
Procedure, shortened: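 Human THLE-2 cells exposed to compound for 72 h. Cytotoxicity reported as LC50 and pLC50, averaged from at least two independent experiments on different days.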

MM1.S = experiment: Antiproliferative activity against human MM1.S cells assessed as inhibition of cell proliferation measured up to 72 hrs by CellTiter96 Aqueous one reagent based assay; assay type: functional
Histone deacetylase 1 = Histone deacetylase 1 (Homo sapiens, UniProt Q13547); experiment: Inhibition of full length human C-terminal His-tagged/C-terminal Flag-tagged HDAC1 using fluorogenic acetylated peptide as substrate incubated for 30 mins by fluorescence plate reader assay
[4] = biological target: DNA (cytosine-5)-methyltransferase 1 (Homo sapiens, UniProt P26358); experiment: Inhibition of human DNMT1 enzyme using polydeoxy-inosine polydeoxy-cytosine DNA as substrate incubated for 15 mins in presence of SAM by TR-FRET assay
[5] = time hrs <=72, read-out: pGI50 (converted)

Histone deacetylase 1, sequence (Q13547 whole entry): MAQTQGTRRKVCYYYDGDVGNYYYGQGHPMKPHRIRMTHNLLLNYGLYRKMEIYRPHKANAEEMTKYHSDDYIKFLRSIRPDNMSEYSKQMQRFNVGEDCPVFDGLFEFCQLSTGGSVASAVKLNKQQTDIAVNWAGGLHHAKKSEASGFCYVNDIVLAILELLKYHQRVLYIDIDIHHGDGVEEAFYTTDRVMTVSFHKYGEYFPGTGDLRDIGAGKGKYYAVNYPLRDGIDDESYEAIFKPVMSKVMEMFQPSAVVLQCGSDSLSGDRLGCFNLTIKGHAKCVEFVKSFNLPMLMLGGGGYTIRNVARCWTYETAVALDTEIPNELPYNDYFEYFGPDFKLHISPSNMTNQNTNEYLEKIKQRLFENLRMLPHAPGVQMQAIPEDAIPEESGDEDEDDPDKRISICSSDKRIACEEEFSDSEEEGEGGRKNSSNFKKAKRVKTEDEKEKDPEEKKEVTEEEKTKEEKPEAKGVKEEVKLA
DNA (cytosine-5)-methyltransferase 1, sequence (P26358 whole entry): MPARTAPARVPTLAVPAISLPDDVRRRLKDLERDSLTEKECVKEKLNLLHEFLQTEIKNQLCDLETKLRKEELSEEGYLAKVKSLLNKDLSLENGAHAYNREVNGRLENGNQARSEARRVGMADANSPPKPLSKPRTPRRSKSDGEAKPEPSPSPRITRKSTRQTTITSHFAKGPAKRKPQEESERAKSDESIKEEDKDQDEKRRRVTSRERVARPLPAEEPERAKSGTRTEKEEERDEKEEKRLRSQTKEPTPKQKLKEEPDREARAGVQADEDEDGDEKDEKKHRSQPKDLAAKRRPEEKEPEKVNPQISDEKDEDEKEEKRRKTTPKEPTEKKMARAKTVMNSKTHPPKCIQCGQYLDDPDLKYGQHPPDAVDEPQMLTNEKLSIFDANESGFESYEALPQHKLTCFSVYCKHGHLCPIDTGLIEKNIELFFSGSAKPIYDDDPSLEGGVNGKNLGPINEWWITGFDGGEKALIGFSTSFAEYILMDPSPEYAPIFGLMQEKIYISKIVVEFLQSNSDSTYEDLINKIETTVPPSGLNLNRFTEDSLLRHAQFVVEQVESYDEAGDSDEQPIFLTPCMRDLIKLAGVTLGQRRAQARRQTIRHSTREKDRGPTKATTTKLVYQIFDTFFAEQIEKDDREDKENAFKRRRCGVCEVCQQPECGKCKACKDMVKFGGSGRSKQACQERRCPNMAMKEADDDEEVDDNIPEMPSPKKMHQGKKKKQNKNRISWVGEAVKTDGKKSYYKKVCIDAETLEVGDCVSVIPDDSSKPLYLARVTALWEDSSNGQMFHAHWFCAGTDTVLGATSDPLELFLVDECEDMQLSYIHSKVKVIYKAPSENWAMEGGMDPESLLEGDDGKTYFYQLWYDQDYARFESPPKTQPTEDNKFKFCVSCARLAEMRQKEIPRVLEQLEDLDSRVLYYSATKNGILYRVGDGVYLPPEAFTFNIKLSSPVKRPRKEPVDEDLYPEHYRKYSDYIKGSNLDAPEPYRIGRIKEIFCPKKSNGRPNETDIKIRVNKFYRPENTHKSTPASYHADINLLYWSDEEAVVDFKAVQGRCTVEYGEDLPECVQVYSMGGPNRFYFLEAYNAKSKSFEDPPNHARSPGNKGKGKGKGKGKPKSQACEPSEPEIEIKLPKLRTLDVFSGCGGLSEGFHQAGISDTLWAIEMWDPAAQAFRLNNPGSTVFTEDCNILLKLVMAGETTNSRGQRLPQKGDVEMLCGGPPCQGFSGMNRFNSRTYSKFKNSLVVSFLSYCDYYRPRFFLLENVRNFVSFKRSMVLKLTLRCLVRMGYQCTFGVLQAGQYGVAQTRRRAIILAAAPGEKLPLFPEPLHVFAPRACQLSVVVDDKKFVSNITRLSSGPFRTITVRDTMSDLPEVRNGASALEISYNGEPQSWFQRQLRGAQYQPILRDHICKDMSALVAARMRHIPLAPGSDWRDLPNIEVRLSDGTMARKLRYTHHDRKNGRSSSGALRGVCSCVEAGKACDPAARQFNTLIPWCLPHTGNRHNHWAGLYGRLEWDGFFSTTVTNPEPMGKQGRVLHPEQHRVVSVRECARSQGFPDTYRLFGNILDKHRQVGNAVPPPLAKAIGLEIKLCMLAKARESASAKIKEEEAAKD

| Structure (SMILES) | IC50 [1] [nM] | IC50 [3] [nM] | IC50 (Histone deacetylase 1) [nM] | IC50 [4] [nM] | Papp at 18 h [2] [×10⁻⁶ cm/s] | LC50 (THLE-2) [nM] | pLC50 (THLE-2) | GI50 (MM1.S; time hrs <=72, read-out: GI50) [nM] | GI50 (MM1.S; [5]) [nM] |
| --- | --- | --- | --- | --- | --- | --- | --- | --- | --- |
| COc1cc2c(NCC3CCN(c4ncc(C(=O)NO)cn4)CC3)cc(-c3ccc(C)o3)nc2cc1OCC1CCNCC1 | 351 | 2070 | 6 | 1140 | 0.025 | 19700 | 4.71 | > 10000 | > 10000 |
| COc1cc2nc(N3CCCCC3)cc(NCC3CCN(c4ncc(C(=O)NO)cn4)CC3)c2cc1OC | 234 | > 10000 | 3 | > 10000 |  |  |  |  |  |
| COc1cc2nc(C)cc(NCC3CCN(c4ncc(C(=O)NO)cn4)CC3)c2cc1OC | 253 | 7.2 | 3 | > 10000 |  |  |  |  |  |
| COc1cc2c(NCC3CCN(c4ccc(C(=O)NO)cc4)CC3)cc(-c3ccc(C)o3)nc2cc1OCCCN1CCCC1 | 67 | 269 | 78 | 417 | 0.05 | 9700 | 5.01 | 3760 | 3720 |
| COc1cc2nc(-c3cc(C)oc3C)cc(NCC3CCN(c4ncc(C(=O)NO)cn4)CC3)c2cc1OC | 126 | > 10000 | 5 | > 10000 |  |  |  |  |  |
| COc1cc2c(NC3CCN(Cc4ccc(C(=O)NO)cc4)CC3)cc(-c3ccc(C)o3)nc2cc1OCCCN1CCCC1 | 39 | 47 | 147 | 318 |  | 22050 | 4.66 | 4210 | 4170 |
| COc1cc2c(NC3CCN(c4ccc(C(=O)NO)cc4)CC3)cc(-c3ccc(C)o3)nc2cc1OCCCN1CCCC1 | 133 | 25 | 415 | 691 | 0.014 | 6656 | 5.18 | > 10000 | > 10000 |
| COc1cc2nc(-c3ccc(C)o3)cc(NCC3CCN(Cc4ccc(C(=O)NO)cc4)CC3)c2cc1OC | 84 | > 10000 | 330 | 267 | 0.556 | 204 | 6.69 | 217 | 219 |
| COc1cc2nc(-c3ccc(C)o3)cc(NCC3CCN(Cc4ccc(C(=O)NO)s4)CC3)c2cc1OC | 66 | > 10000 | 303 | 323 | 0.401 | 2227 | 5.65 | 1940 | 1950 |
| COc1cc2c(NCC3CCN(Cc4ccc(C(=O)NO)cc4)CC3)cc(-c3ccc(C)o3)nc2cc1OCCCN1CCCC1 | 53 | 46 | 524 | 167 |  | 3890 | 5.41 | 3570 | 3550 |
| O=C(CCCCCCC(=O)Nc1ccccc1)NO [VORINOSTAT] |  | > 10000 |  | > 10000 |  |  |  |  |  |
| Cc1[nH]c2ccccc2c1CCNCc1ccc(/C=C/C(=O)NO)cc1 [PANOBINOSTAT] |  |  |  |  | 1.42 | 22 | 7.66 | 8.9 | 8.91 |
| COc1cc2c(NCC3CCN(c4ncc(C(=O)NO)cn4)CC3)cc(C)nc2cc1OCCCN1CCCC1 | 350 | 4 | 7 | 555 |  | > 100000 | < 4 | > 10000 | > 10000 |

The next lines start with results.

| IC50 [1] [nM] | IC50 [3] [nM] | IC50 (Histone deacetylase 1) [nM] | IC50 [4] [nM] | Structure (SMILES) | Papp at 18 h [2] [×10⁻⁶ cm/s] | LC50 (THLE-2) [nM] | pLC50 (THLE-2) | GI50 (MM1.S; time hrs <=72, read-out: GI50) [nM] | GI50 (MM1.S; [5]) [nM] |
| --- | --- | --- | --- | --- | --- | --- | --- | --- | --- |
| 351 | 1920 | 115 | 1430 | COc1cc2c(NCc3ccc([C@H]4CC[C@@H](C(=O)NO)CC4)cc3)cc(-c3ccc(C)o3)nc2cc1OCCCN1CCCC1 |  |  |  |  |  |
| 230 | > 10000 | 3 | > 10000 | COc1cc2nc(-c3ccccc3)cc(NCC3CCN(c4ncc(C(=O)NO)cn4)CC3)c2cc1OC |  |  |  |  |  |
| 2890 | > 10000 | 396 | 2660 | COc1cc2nc(-c3ccc(C)o3)cc(N[C@H]3CC[C@@H](C(=O)NO)CC3)c2cc1OC |  |  |  |  |  |
| > 20000 | 38 | > 20000 | 566 | COc1cc2c(NCC3CCN(C4CCC(C(=O)NO)CC4)CC3)cc(-c3ccc(C)o3)nc2cc1OCCCN1CCCC1 (stereo not drawn) |  |  |  |  |  |
| > 20000 | > 10000 | > 4000 | 4180 | COc1cc2nc(-c3ccc(C)o3)cc(N[C@H]3CC[C@H](C(=O)NO)CC3)c2cc1OC |  |  |  |  |  |
| 122 | 3100 | 34 | 2760 | COc1cc2c(NCC3CCC(c4ccc(C(=O)NO)cc4)CC3)cc(-c3ccc(C)o3)nc2cc1OCCCN1CCCC1 (stereo not drawn) |  |  |  |  |  |
| 465 | > 10000 | 144 | 8410 | COc1cc2nc(-c3ccc(C)o3)cc(NCC3CCN(c4ccc(C(=O)NO)cn4)CC3)c2cc1OC |  |  |  |  |  |
| 1260 | > 10000 | 17 | > 10000 | COc1cc2nc(-c3ccc(C)s3)cc(NCC3CCN(c4ncc(C(=O)NO)cn4)CC3)c2cc1OC |  |  |  |  |  |
| 204 | > 10000 | 87 | > 10000 | COc1cc2nc(-c3ccc(C)o3)cc(NCc3ccc(C(=O)NO)cn3)c2cc1OC |  |  |  |  |  |
| 9620 | 1650 | 3320 | 2270 | COc1cc2c(NCc3ccc([C@H]4CC[C@H](C(=O)NO)CC4)cc3)cc(-c3ccc(C)o3)nc2cc1OCCCN1CCCC1 |  |  |  |  |  |

Source: ChEMBL document CHEMBL4834403, “Design and Synthesis of Novel Epigenetic Inhibitors Targeting Histone Deacetylases, DNA Methyltransferase 1, and Lysine Methyltransferase G9a with In Vivo Efficacy in Multiple Myeloma” (J Med Chem, 2021)
